The values that follow come from ChEMBL document CHEMBL2169868, “Flavone-based novel antidiabetic and antidyslipidemic agents” (J Med Chem, 2012).

The nature of data set [1]: Plasma clearance in Sprague-Dawley rat at 25 mg/kg, po by LC-MS/MS method. The data set is classed as ADME, organism-based. More on the design: dose 25 mg/kg, route oral. The procedure, abridged: (§1)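 Male Sprague−Dawley rats given a single 25 mg/kg oral dose (aqueous 0.5% methyl cellulose suspension for one compound). Blood drawn from 0.08 to 48 h. LC-MS/MS, linear range 0.78−400 ng/mL.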

A short description of data set [2]: Cmax in Sprague-Dawley rat at 25 mg/kg, po by LC-MS/MS method. The settings on record: in vivo. Also noted: dose 25 mg/kg, route oral. Type of data set: ADME, organism-based. Put shortly: as §1
Data set [3] relates to Mus musculus. Nature of the data set: Antidiabetic activity in diabetic C57BL/KsJ db/db mouse model assessed as reduction in postprandial glucose level in hyperglycemia at 1 mg/kg, po measured 2 hrs post dose. The data set is classed as functional. More on the design: scale not given: the % may be the effect or the level left. Put shortly: (§2)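 db/db mice (C57BL/KsJ, 12−18 weeks, 40−50 g; selected by glucose 200−350 mg/dL) dosed orally daily for 10 consecutive days at 1, 3, 10, 25 or 50 mg/kg; postprandial blood glucose profile recorded on day 6 with food access interrupted; mean % change versus vehicle in 5 animals per group; Student t test.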

For data set [4], the system named is Syrian golden hamster. As to the kind of experiment: Antidyslipidemic activity in high fructose and high-fat diet fed dyslipidemic Syrian golden hamster model assessed as reduction in NEFA level at 100 mg/kg/day, po for 7 days. The data set is classed as functional, Mesocricetus auratus. Also noted: scale not given: the % may be the effect or the level left. The procedure, abridged:
(§3)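 Syrian golden hamsters fed high-fructose high-fat diet; oral dosing in 1% gum acacia at 10, 30, 100 mg/kg (or 25 mg/kg) for 7 days, sham control given vehicle; plasma TG, cholesterol, LDL-C, HDL-C, glycerol and NEFA (kits), lipoprotein lipase activity and body weight; % change versus HFD control, six hamsters per group.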

For data set [5], the system named is Mus musculus. As to the kind of experiment: Antidiabetic activity in diabetic C57BL/KsJ db/db mouse model assessed as reduction in postprandial glucose level in hyperglycemia at 3 mg/kg, po measured 2 hrs post dose. Type of data set: functional. Also noted: scale not given: the % may be the effect or the level left. Put shortly:
as §2

The test system of data set [6] is Mus musculus. As to the kind of experiment: Antidiabetic activity in diabetic C57BL/KsJ db/db mouse model assessed as improvement in glucose tolerance in hyperglycemia at 3 mg/kg, po measured 2 hrs post dose. Type of data set: functional.
Data set [7] relates to Syrian golden hamster. Nature of the data set: Antidyslipidemic activity in high fructose and high-fat diet fed dyslipidemic Syrian golden hamster model assessed as reduction in triglyceride level at 10 mg/kg/day, po for 7 day, po. Type of data set: functional, Mesocricetus auratus. Also noted: scale not given: the % may be the effect or the level left. Put shortly: as §3

Data set [8] relates to Mus musculus. Nature of the data set: Antihyperglycemic activity in diabetic C57BL/KsJ db/db mouse model assessed as reduction in plasma insulin level in hyperglycemia at 25 mg/kg, po qd for 10 days. The data set is classed as functional. More on the design: scale not given: the % may be the effect or the level left. Put shortly:
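db/db mice dosed orally every day for 10 days. On day 11, retro-orbital blood was drawn and plasma insulin measured. Mean % change versus vehicle-treated control, 5 mice per group; Student t test.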

The subject of data set [9] is Syrian golden hamster. As to the kind of experiment: Reduction in body weight in high fructose and high-fat diet fed dyslipidemic Syrian golden hamster model at 100 mg/kg/day, po for 7 days. The data set is classed as functional, Mesocricetus auratus. Also noted: scale not given: the % may be the effect or the level left. Put shortly:
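HFD-fed Syrian golden hamsters, six per group, fed a high-fructose diet. Oral dosing in 1% gum acacia for 7 days. Sham group received vehicle. Plasma TG was measured and body weight tracked. Results given as % change versus HFD control.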

The subject of data set [10] is Syrian golden hamster. Nature of the data set: Antidyslipidemic activity in high fructose and high-fat diet fed dyslipidemic Syrian golden hamster model assessed as increase in HDL-cholesterol level at 100 mg/kg/day, po for 7 days. Type of data set: functional, Mesocricetus auratus. Put shortly: as §3

Take `CC(C)(C)NC[C@H](O)COc1ccc2c(=O)cc(-c3cc(OCc4ccccc4)cc(OCc4ccccc4)c3)oc2c1`: the CL/F (as a rule, clearance divided by bioavailability, as obtained after extravascular dosing) in data set [1] is 62.5 mL/min/kg. Besides, the concentration in data set [2] peaked (Cmax) at 70.3 ng/mL. Besides, the Activity in the data set on Mus musculus [3] is on record as 14.8%; with Syrian golden hamster [4], 59.1%; with Mus musculus [5], 22.1%; in the data set on Mus musculus [6], 35.1%; with Syrian golden hamster [7], 21.2%; in the data set on Mus musculus [8], 53.4%. The Activity with Syrian golden hamster [9] came to 12.5%; with Syrian golden hamster [10], 27.9%.
